# Tests used:
# [1] = test system: Mycobacterium tuberculosis; test: Antitubercular activity against Mycobacterium tuberculosis H37Rv isolate SRI after 5 days by resazurin-based microplate assay; assay type: functional; details: 120 h
# [2] = test system: Mycobacterium tuberculosis; test: Antitubercular activity against Mycobacterium tuberculosis H37Rv isolate ITR after 7 days by luminescence spectrometry; assay type: functional; details: 168 h
# [3] = test system: Mycobacterium tuberculosis; test: Antitubercular activity against Mycobacterium tuberculosis H37Rv incubated for 10 days in anaerobic condition followed by 48 hrs incubation in aerobic condition by LORA assay; assay type: functional
# [4] = Selectivity index, ratio of CC50 for Vero cells to MIC90 for Mycobacterium tuberculosis H37Rv isolate SRI; assay type: functional
# [5] = test system: Mycobacterium tuberculosis; test: Antitubercular activity against p-amino-salicyclic acid-resistant Mycobacterium tuberculosis ATCC 35821 after 5 days by resazurin-based microplate assay; assay type: functional; details: ATCC 35821, 120 h
# Outline: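 Mid-log cultures grown in 7H9 with glycerol, Tween-80 and ADC. Compounds in DMSO were tested two-fold from […] against ~10^5 CFU/mL, 37°C for 5 d. Resazurin was then added for a further 2 d, and fluorescence read at ex 530/em 590 with visual confirmation. MIC was the lowest concentration inhibiting 90% of growth. Final DMSO 0.625%; two-fold variation taken as assay error.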
# [6] = Solubility of the compound in 0.9% saline solution after 48 hrs by shake flask method at pH 7.4; assay type: physicochemical
# Outline: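 Shake-flask method in triplicate: ~20 mg of ground compound in 5 mL 0.9% saline pH 7.4, stirred at 25°C for 48 h. The sample was filtered through 0.45 µm PVDF and the filtrate quantified by HPLC at each compound's absorption maximum against a per-compound standard curve (R² > 0.99).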
# Plasma = test: Plasma concentration in Balb/c mouse at 100 mg/kg, po at 24 hrs; assay type: ADME, organism-based; parameters: dose 100 mg/kg, route oral; details: in vivo, BLD = below limit of detection
# Outline: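 Single oral gavage dose of 100 mg/kg to female mice, three mice per time point. Blood was drawn at 5, 15, 30, 60 min and 2, 4, 6, 8 and 24 h and processed to plasma for analysis. Noncompartmental PK analysis.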
# Vero = test: (§1) Cytotoxicity against african green monkey Vero cells after 72 hrs by CellTiterGlo assay; details: chlorocebus sabaeus, vero, 72 h
# [7] = as §1; details: chlorocebus sabaeus, Vero cells
# L5178Y [8] = test: Mutagenicity against mouse L5178Y cells at 10 ug/mL after 4 hrs by MOLY assay in absence of S9 fraction; assay type: toxicity, cell-based
# Outline: (§2)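 Mouse lymphoma tk+/- → tk-/- forward mutation assay, 4 h or 24 h exposure, with or without Aroclor 1254-induced rat-liver S9. Endpoints were suspension and relative total growth, relative cloning efficiency, mutation frequency, and small TFT-resistant colonies (<0.6 mm). A call was positive for significant mutation-frequency induction; induction only slightly above 40 × 10^-6 net over mean solvent control was considered biologically negative.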
# L5178Y [9] = test: Mutagenicity against mouse L5178Y cells at 10 ug/mL after 4 hrs by MOLY assay in presence of S9 fraction; assay type: toxicity, cell-based; details: s9, 4 h; outline: as §2
# L5178Y [10] = test: Mutagenicity against mouse L5178Y cells at 25 ug/mL after 4 hrs by MOLY assay in absence of S9 fraction; assay type: toxicity, cell-based; outline: as §2
# L5178Y [11] = test: Mutagenicity against mouse L5178Y cells at 25 ug/mL after 4 hrs by MOLY assay in presence of S9 fraction; assay type: toxicity, cell-based; details: s9, 4 h; outline: as §2
# L5178Y [12] = test: Mutagenicity against mouse L5178Y cells at 50 ug/mL after 4 hrs by MOLY assay in absence of S9 fraction; assay type: toxicity, cell-based; outline: as §2
# L5178Y [13] = test: Mutagenicity against mouse L5178Y cells at 50 ug/mL after 4 hrs by MOLY assay in presence of S9 fraction; assay type: toxicity, cell-based; details: s9, 4 h; outline: as §2
# L5178Y [14] = test: Mutagenicity against mouse L5178Y cells at 100 ug/mL after 4 hrs by MOLY assay in absence of S9 fraction; assay type: toxicity, cell-based; outline: as §2
# L5178Y [15] = test: Mutagenicity against mouse L5178Y cells at 100 ug/mL after 4 hrs by MOLY assay in presence of S9 fraction; assay type: toxicity, cell-based; details: s9, 4 h; outline: as §2
# Salmonella typhimurium [16] = test: Mutagenicity in Salmonella typhimurium TA98 assessed as increase in number of revertant colonies by Ames test in absence of S9 fraction; assay type: toxicity, organism-based; details: salmonella enterica subsp. enterica serovar typhimurium
# Outline: (§3)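 Plate-incorporation Ames test in Salmonella typhimurium TA98 and TA100, with and without an Aroclor 1254-induced rat-liver metabolic activation system containing 10% S9. Revertant colonies counted per plate, with means and standard deviations and background lawn condition recorded.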
# Salmonella typhimurium [17] = test: Mutagenicity in Salmonella typhimurium TA98 assessed as increase in number of revertant colonies by Ames test in presence of S9 fraction; assay type: toxicity, organism-based; details: salmonella enterica subsp. enterica serovar typhimurium; outline: as §3
# Salmonella typhimurium [18] = test: Mutagenicity in Salmonella typhimurium TA100 assessed as increase in number of revertant colonies by Ames test in absence of S9 fraction; assay type: toxicity, organism-based; details: salmonella enterica subsp. enterica serovar typhimurium; outline: as §3
# Salmonella typhimurium [19] = test: Mutagenicity in Salmonella typhimurium TA100 assessed as increase in number of revertant colonies by Ames test in presence of S9 fraction; assay type: toxicity, organism-based; details: salmonella enterica subsp. enterica serovar typhimurium; outline: as §3
# L5178Y [20] = test: Mutagenicity against mouse L5178Y cells at 10 ug/mL after 24 hrs by MOLY assay in absence of S9 fraction; assay type: toxicity, cell-based; outline: as §2
# L5178Y [21] = test: Mutagenicity against mouse L5178Y cells at 25 ug/mL after 24 hrs by MOLY assay in absence of S9 fraction; assay type: toxicity, cell-based; outline: as §2
smiles,measurement,setting,value
CCNc1n[n+]([O-])c2ccccc2[n+]1[O-],MIC90,[1],1.2 µg/mL
same,MIC90,[2],0.57 µg/mL
same,MIC90,[3],0.37 µg/mL
same,Selectivity Index,[4],17
same,MIC90,[5],1.2 µg/mL
same,solubility thermodynamic at 48 h,[6],1350 µg/mL
same,Cp,Plasma,BLD
CC(C)(C)Nc1n[n+]([O-])c2ccccc2[n+]1[O-],MIC90,[1],1.2 µg/mL
same,MIC90,[2],1.9 µg/mL
same,MIC90,[3],0.82 µg/mL
same,CC50,Vero,8 µg/mL
same,Selectivity Index,[4],6.4
same,MIC90,[5],1.2 µg/mL
COCC(C)Nc1n[n+]([O-])c2cc(F)ccc2[n+]1[O-] (centres undefined),MIC90,[1],5 µg/mL
same,MIC90,[2],2 µg/mL
same,MIC90,[3],1.9 µg/mL
same,CC50 at 72 h,[7],6.3 µg/mL
same,Selectivity Index,[4],1.3
COCC(C)Nc1n[n+]([O-])c2cc(Cl)ccc2[n+]1[O-] (centres undefined),MIC90,[1],1.2 µg/mL
same,MIC90,[2],1.4 µg/mL
same,MIC90,[3],0.78 µg/mL
same,CC50 at 72 h,[7],2.6 µg/mL
same,Selectivity Index,[4],2.1
CCNc1n[n+]([O-])c2cccc(C)c2[n+]1[O-],MIC90,[1],0.62 µg/mL
same,MIC90,[2],0.51 µg/mL
same,MIC90,[3],0.48 µg/mL
same,CC50,Vero,22 µg/mL
same,Selectivity Index,[4],36
same,MIC90,[5],0.31 µg/mL
CCNc1n[n+]([O-])c2cc3c(cc2[n+]1[O-])CCC3,MIC90,[1],1.2 µg/mL
same,MIC90,[2],0.95 µg/mL
same,MIC90,[3],0.83 µg/mL
same,CC50,Vero,36 µg/mL
same,Selectivity Index,[4],29
same,MIC90,[5],1.2 µg/mL
same,Activity,L5178Y [8],Toxic
same,Activity,L5178Y [9],Toxic
same,Activity,L5178Y [10],Toxic
same,Activity,L5178Y [11],Toxic
same,Activity,L5178Y [12],Toxic
same,Activity,L5178Y [13],Toxic
same,Activity,L5178Y [14],Toxic
same,Activity,L5178Y [15],Toxic
same,Activity,Salmonella typhimurium [16],Dose-dependent effect
same,Activity,Salmonella typhimurium [17],Dose-dependent effect
same,Activity,Salmonella typhimurium [18],Dose-dependent effect
same,Activity,Salmonella typhimurium [19],Dose-dependent effect
[O-][n+]1nc(NC2CCC2)[n+]([O-])c2cc3c(cc21)CCC3,MIC90,[1],0.62 µg/mL
same,MIC90,[2],0.96 µg/mL
same,MIC90,[3],0.44 µg/mL
same,CC50,Vero,34 µg/mL
same,Selectivity Index,[4],54
same,MIC90,[5],0.62 µg/mL
CCNc1n[n+]([O-])c2cc(C)c(OC)cc2[n+]1[O-],MIC90,[2],3.5 µg/mL
same,MIC90,[3],2.5 µg/mL
same,CC50,Vero,> 100 µg/mL
same,Selectivity Index,[4],>40
same,MIC90,[5],1.2 µg/mL
[O-][n+]1nc(N2CCCC2)[n+]([O-])c2ccccc21,MIC90,[1],0.31 µg/mL
same,CC50,Vero,17 µg/mL
same,Selectivity Index,[4],56
same,MIC90,[5],0.62 µg/mL
[O-][n+]1nc(N2CCCC2)[n+]([O-])c2cc3c(cc21)CCC3,MIC90,[1],0.31 µg/mL
same,MIC90,[2],0.46 µg/mL
same,MIC90,[3],0.99 µg/mL
same,CC50,Vero,25 µg/mL
same,Selectivity Index,[4],80
same,MIC90,[5],0.31 µg/mL
same,Activity,L5178Y [8],Non-toxic
same,Activity,L5178Y [20],Non-toxic
same,Activity,L5178Y [9],Non-toxic
same,Activity,L5178Y [10],Non-toxic
same,Activity,L5178Y [21],Non-toxic
same,Activity,L5178Y [11],Non-toxic
same,Activity,L5178Y [12],Non-toxic
same,Activity,L5178Y [13],Non-toxic
same,Activity,L5178Y [14],Non-toxic
same,Activity,L5178Y [15],Non-toxic
same,solubility thermodynamic at 48 h,[6],280 µg/mL
same,Cp,Plasma,BLD
same,Activity,Salmonella typhimurium [16],Dose-dependent effect
same,Activity,Salmonella typhimurium [17],Dose-dependent effect
same,Activity,Salmonella typhimurium [18],Dose-dependent effect
same,Activity,Salmonella typhimurium [19],Dose-dependent effect
[O-][n+]1nc(N2CCCCC2)[n+]([O-])c2cc3c(cc21)CCC3,MIC90,[1],0.62 µg/mL
same,MIC90,[2],0.4 µg/mL
same,MIC90,[3],0.49 µg/mL
same,CC50,Vero,21 µg/mL
same,Selectivity Index,[4],13
same,MIC90,[5],0.31 µg/mL
CN(C)c1n[n+]([O-])c2cc3c(cc2[n+]1[O-])CCC3,MIC90,[1],0.62 µg/mL
same,MIC90,[2],0.3 µg/mL
same,MIC90,[3],1.5 µg/mL
same,CC50,Vero,24 µg/mL
same,Selectivity Index,[4],13
same,MIC90,[5],0.15 µg/mL
CN(Cc1ccccc1)c1n[n+]([O-])c2cc3c(cc2[n+]1[O-])CCC3,MIC90,[1],0.31 µg/mL
same,MIC90,[2],0.15 µg/mL
same,MIC90,[3],0.41 µg/mL
same,CC50,Vero,17 µg/mL
same,Selectivity Index,[4],53
same,MIC90,[5],0.07 µg/mL
CN(CCc1ccccc1)c1n[n+]([O-])c2cc3c(cc2[n+]1[O-])CCC3,MIC90,[1],0.31 µg/mL
same,MIC90,[2],0.24 µg/mL
same,MIC90,[3],0.44 µg/mL
same,CC50,Vero,40 µg/mL
same,Selectivity Index,[4],130
same,MIC90,[5],0.15 µg/mL
CC1CCCCN1c1n[n+]([O-])c2cc3c(cc2[n+]1[O-])CCC3 (centres undefined),MIC90,[1],1.2 µg/mL
same,MIC90,[2],0.66 µg/mL
same,MIC90,[3],0.47 µg/mL
same,CC50,Vero,> 50 µg/mL
same,Selectivity Index,[4],>40
same,MIC90,[5],0.62 µg/mL
O=C1CN(/N=C/c2ccc([N+](=O)[O-])o2)C(=O)N1 [NITROFURANTOIN],MIC90,[1],16 µg/mL
same,MIC90,[2],28 µg/mL
same,MIC90,[3],32 µg/mL
same,CC50,Vero,23 µg/mL
same,Selectivity Index,[4],1.1
CO[C@H]1/C=C/O[C@@]2(C)Oc3c(C)c(O)c4c(O)c(c(/C=N/N5CCN(C)CC5)c(O)c4c3C2=O)NC(=O)/C(C)=C\C=C\[C@H](C)[C@H](O)[C@@H](C)[C@@H](O)[C@@H](C)[C@H](OC(C)=O)[C@@H]1C [RIFAMPIN],MIC90,[1],0.003 µg/mL
same,MIC90,[2],0.041 µg/mL
same,MIC90,[3],2 µg/mL
same,CC50,Vero,> 50 µg/mL
same,Selectivity Index,[4],>15000
Nc1n[n+]([O-])c2ccccc2[n+]1[O-] [TIRAPAZAMINE],MIC90,[1],5 µg/mL
same,MIC90,[2],3.7 µg/mL
same,MIC90,[3],7.3 µg/mL
same,CC50,Vero,8 µg/mL
same,Selectivity Index,[4],1.6
